What was measured:
Type in all cases: functional, cell-based
LNCaP [1] = assay: Cytotoxicity against human LNCAP cells after 5 days by MTT assay; details: 120 h
In short: (§1)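 Human prostate lines from ATCC were kept in log phase in RPMI with 10% FBS, 1% L-glutamine and 1% penicillin-streptomycin at 37 °C, 5% CO2. PC3 and DU145 were seeded at 2.5 X 10^3 cells/well and LNCaP at 6 X 10^3 cells/well, then left 24 h. Cells were exposed continuously to 0.01–10 μM (0.1% DMSO final; DMSO controls), with MTT viability read on days 3, 5 and 7.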

DU-145 [2] = assay: Cytotoxicity against human DU145 cells after 5 days by MTT assay; details: DU-145, 120 h; in short: as §1
PC-3 [3] = assay: Cytotoxicity against human PC3 cells after 5 days by MTT assay; details: PC-3, 120 h; in short: as §1
PC-3 [4] = assay: Cytotoxicity against human PC3 cells after 3 days by MTT assay; details: PC-3, 72 h; in short: as §1
DU-145 [5] = assay: Cytotoxicity against human DU145 cells after 7 days by MTT assay; details: DU-145, 168 h; in short: as §1
LNCaP [6] = assay: Cytotoxicity against human LNCAP cells after 3 days by MTT assay; details: 72 h; in short: as §1
DU-145 [7] = assay: Cytotoxicity against human DU145 cells after 3 days by MTT assay; details: DU-145, 72 h; in short: as §1
LNCaP [8] = assay: Cytotoxicity against human LNCAP cells after 7 days by MTT assay; details: 168 h; in short: as §1
PC-3 [9] = assay: Cytotoxicity against human PC3 cells after 7 days by MTT assay; details: PC-3, 168 h; in short: as §1

Compound	IC50 (LNCaP [1]) [µM]	IC50 (DU-145 [2]) [µM]	IC50 (PC-3 [3]) [µM]	IC50 (PC-3 [4]) [µM]	IC50 (DU-145 [5]) [µM]	IC50 (LNCaP [6]) [µM]	IC50 (DU-145 [7]) [µM]	IC50 (LNCaP [8]) [µM]	IC50 (PC-3 [9]) [µM]
CC[C@H]1CN2CCc3cc(OC)c(OC)cc3[C@@H]2C[C@@H]1C[C@@H]1c2cc(OC)c(OC)cc2CCN1C(=S)S	0.088	0.08	0.091	0.442	0.079	0.565	0.377		
CC[C@H]1CN2CCc3cc(OC)c(OC)cc3[C@@H]2C[C@@H]1C[C@@H]1c2cc(OC)c(OC)cc2CCN1C(=S)SCc1ccccc1	1.89	2.07	2.02	2.54	1.98		2.74	1.31	
CCCCCCSC(=S)N1CCc2cc(OC)c(OC)cc2[C@H]1C[C@H]1C[C@H]2c3cc(OC)c(OC)cc3CCN2C[C@@H]1CC	1.61	3.19	3.21	5.98	2.3	3.66	3.66	1.59	3.03
CC[C@H]1CN2CCc3cc(OC)c(OC)cc3[C@@H]2C[C@@H]1C[C@@H]1c2cc(OC)c(OC)cc2CCN1C(=S)SCCCCC(=O)OC	2.31	3.15	4.86	8.26	2.25	4.79	3.22	1.76	4.36
CC[C@H]1CN2CCc3cc(OC)c(OC)cc3[C@@H]2C[C@@H]1C[C@@H]1c2cc(OC)c(OC)cc2CCN1C(=S)SCCC(N)=O	4.73	> 10	6.56	> 10	> 10	9.22	> 10	3.39	5.2
CC[C@H]1CN2CCc3cc(OC)c(OC)cc3[C@@H]2C[C@@H]1C[C@@H]1c2cc(OC)c(OC)cc2CCN1C(=S)SCC(=O)Nc1ccc(Br)cc1	2.19	2.8	2.77	3.87	1.6	5.28	5.65	1.7	1.51
CC[C@H]1CN2CCc3cc(OC)c(OC)cc3[C@@H]2C[C@@H]1C[C@@H]1c2cc(OC)c(OC)cc2CCN1C(=S)SCC(=O)c1ccc(Cl)cc1	2.31	3.2	2.7	3.59	2.45	5.72	3.17	1.95	2.69
CCOC(=O)c1ccc(NC(=O)CSC(=S)N2CCc3cc(OC)c(OC)cc3[C@H]2C[C@H]2C[C@H]3c4cc(OC)c(OC)cc4CCN3C[C@@H]2CC)cc1	2.72	2.9	2.71	4.36	2.47	4.67	5.16	1.66	1.9
CC[C@H]1CN2CCc3cc(OC)c(OC)cc3[C@@H]2C[C@@H]1C[C@@H]1c2cc(OC)c(OC)cc2CCN1C(=S)SCCN1C(=O)c2ccccc2C1=O	2.8	3.58	2.77	3.21	3.05	3.22	3.81	2.3	2.38
CC[C@H]1CN2CCc3cc(OC)c(OC)cc3[C@@H]2C[C@@H]1C[C@H]1NCCc2cc(OC)c(OC)cc21 [EMETINE]	0.027					0.037		0.037	

Reference: ChEMBL document CHEMBL3603742, “Design, synthesis and cytotoxicity studies of dithiocarbamate ester derivatives of emetine in prostate cancer cell lines” (Bioorg Med Chem, 2015)
